Results from different studies.
Compare with care: the assays were run in different laboratories.
Effect on: cell growth or viability

SMILES | cell line | test | conditions | quantity | result
CC[C@H](C)[C@H](NC(=O)[C@@H](N)CCC(=O)O)C(=O)N[C@@H](C)C(=O)N1CCC[C@H]1C(=O)N[C@H](C(=O)N[C@@H](CC(C)C)C(=O)N[C@@H](Cc1c[nH]cn1)C(=O)N[C@@H](CO)C(=O)N[C@H](C(=O)O)[C@@H](C)OP(=O)(O)O)C(C)C | HeLa | MTT | 72 h | IC50 | 0.96 µM
Cc1c(Cl)c(=O)oc2cc(OCCCC[Se]C#N)ccc12 | HeLa | SRB | – | GI50 | 15 µM
COc1c(C)c2c(c(O)c1C/C=C(\C)CCC(=O)O)C(=O)OC2 | Hs-578T | – | – | IC50 | 2.51 µM
CC(N)C(O)CCCCCCCCCCCCCCC(=O)CCCCCCCC(O)C(C)N (stereo not shown) | HeLa | – | – | IC50 | 24.5 µM
COc1cccc2c1C(=O)c1c(O)c3c(c(O)c1C2=O)CC(O)(C(=O)CO)CC3OC1CC(NC(=O)OC2C=CCCCCC2)C(O)C(C)O1 (stereo not shown) | HeLa | CCK-8 | 72 h | IC50 | > 10 µM
Cc1cc(=O)oc2cc(OCCCC[Se]C#N)ccc12 | HeLa | SRB | – | GI50 | 0.98 µM
O=C1[O][Pt]2([NH][C@@H]3CCCC[C@H]3[NH]2)[O]C1=O | SNU-449 | imaging | 72 h | IC50 | 12.9 µM
COC(=O)c1cc(C(C)=NNc2nc(-c3ccc(S(=O)(=O)F)cc3)cs2)ccc1O | HSF | MTT | 96 h | IC50 | 40.5 µM
N.N.[Cl][Pt][Cl] | SU-DHL-6 | ATP luminescence | 72 h | IC50 | 7.06 µM
O=[N+]([O-])c1ccc(NCCCCCCN=C=S)c2nonc12 | HDFa | MTT | 24 h | IC50 | 5.8 µM
CC(C)C[C@H](NC(=O)[C@H](CC(C)C)NC(=O)[C@@H]1CCCN1C(=O)[C@H](C)NC(=O)[C@@H](NC(=O)[C@H](C)N)C(C)C)C(=O)N[C@@H](Cc1c[nH]cn1)C(=O)N[C@@H](CO)C(=O)N[C@H](C(=O)O)[C@@H](C)OP(=O)(O)O | HeLa | MTT | 72 h | IC50 | 1.05 µM
O=C1c2ccccc2-c2c3c(cc4ccnc1c24)OCO3 | HeLa | MTT | 75 h | IC50 | 15.7 µM
O=[N+]([O-])c1ccc(NCCCCN=C=S)c2nonc12 | HDFa | MTT | 24 h | IC50 | 7.6 µM
